# This is a sample that favours compounds with a hit; in the whole collection about 3.7% have one here.
# EP2 antag – blocks the human prostaglandin E2 receptor EP2; C6 glioma cells expressing human EP2, cAMP TR-FRET; cells stimulated with saturating PGE2; actives 0.52% (n = 260,000); inhibition, % at 25 µM;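 active = percent inhibition above 40 after rounding to a whole number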;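 note: rat C6 glioma host cells with rolipram phosphodiesterase inhibitor present; the protocol text gives 20 µM as final concentration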
# Target sequence (P43116 whole entry, looked up): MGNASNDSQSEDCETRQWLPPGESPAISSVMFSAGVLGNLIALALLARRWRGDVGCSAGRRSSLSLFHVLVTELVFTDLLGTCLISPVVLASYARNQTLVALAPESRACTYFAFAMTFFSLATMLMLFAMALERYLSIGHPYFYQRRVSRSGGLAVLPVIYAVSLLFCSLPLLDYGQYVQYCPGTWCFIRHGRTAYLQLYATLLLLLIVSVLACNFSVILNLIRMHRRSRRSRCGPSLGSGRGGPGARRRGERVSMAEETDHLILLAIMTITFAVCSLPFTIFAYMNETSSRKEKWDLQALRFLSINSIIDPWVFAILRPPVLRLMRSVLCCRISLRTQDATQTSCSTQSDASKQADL
# OX1R antag-1 – blocks the human orexin 1 receptor; O43613; OX1R-expressing cells, FRET antagonist read-out; inhibition, % at 6.6 µM; actives 1.8% (n = 330,000); AID 485270; in the data active = inhibition mostly above about 38%, no sharp cut-off; inactive = mostly below about 40%;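 note: 0% = agonist challenge alone and 100% = reference antagonist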
# EP2 modulator – modulates human prostaglandin E2 receptor EP2 signaling. EP2-expressing cells, cAMP HTRF FRET, PGE2 co-stimulation. induction, % at 25 µM. P43116. actives 0.83% (n = 260,000);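 active = compounds whose cAMP rise, as percent of the full-agonist control response, exceeds 60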;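 note: rat C6 glioma line stably carrying human EP2 under a CMV promoter; the protocol text gives 20 µM as final concentration; 100% = response of wells given 1 µM PGE2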
# OX1R antag-2 – blocks the human orexin 1 receptor; O43613; CHO/OX1R cells, Fluo-8 calcium fluorescence, orexin A; inhibition, % at 5 µM; actives 0.43% (n = 330,000);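 active = inhibition above its plate's threshold, mean inhibition of all tested compounds on the plate plus 3 SD, cut at about 37% in these data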;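 note: 0% = orexin A challenge wells and 100% = SB-334867-A antagonist wells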
# GPR7 antagonist – human neuropeptides B/W receptor 1 antagonism. P48145. GPR7-expressing cells, fluorescence antagonist assay. inhibition, % at 4.4 µM. actives 1.1% (n = 290,000). AID 1861; in the data active = inhibition above about 16%, passing the limit was not always enough;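 note: cells stimulated with the agonist NPW; 0% = agonist with vehicle and 100% = vehicle without agonist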
# Target sequence (P48145 whole entry, looked up): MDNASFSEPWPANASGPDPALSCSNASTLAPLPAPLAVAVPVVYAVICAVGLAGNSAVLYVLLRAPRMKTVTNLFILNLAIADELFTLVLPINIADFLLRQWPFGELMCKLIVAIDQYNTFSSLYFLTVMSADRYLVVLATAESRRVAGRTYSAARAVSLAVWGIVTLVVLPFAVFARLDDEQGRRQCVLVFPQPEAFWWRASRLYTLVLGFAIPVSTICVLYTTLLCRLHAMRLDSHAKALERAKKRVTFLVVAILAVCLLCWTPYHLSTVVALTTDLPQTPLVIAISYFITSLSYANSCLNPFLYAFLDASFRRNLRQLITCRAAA
# CHO parental Ca – counter-screen for OX1R antagonists: effect in parental CHO cells. parental CHO-K1, ATP-induced calcium, Fluo-8 fluorescence. inhibition, % at 5.6 µM. actives 0.63% (n = 330,000);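 active = inhibition above that plate's mean sample inhibition plus 3 SD, cut at about 26% in these data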;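 note: 0% = ATP-challenged DMSO wells and 100% = DMSO wells without ATP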
#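 Material: Parental CHO cells | Reagent: ATP | Compound dosing: Single nominal dose of 5.6 µM per compound | Detection: Intracellular calcium via Fluo-8 no-wash fluorescent dye | Read-out: % inhibition of ATP-induced calcium mobilization | Benchmarks: Low control ATP plus DMSO, high control DMSO only | Replicates: Singlicate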
# Active calls of the source: *; . = no result shown; ! = not active in a repeat.
SMILES,EP2 antag,OX1R antag-1,EP2 modulator,OX1R antag-2,GPR7 antagonist,CHO parental Ca
Cn1cc([N+](=O)[O-])c(C(=O)NCC(=O)O)n1,6.1,24.2,19.0,-2.0,-2.8,10.6
CCCCCCCCC(=O)NNC(=O)c1c(O)c2ccccc2n(CCC)c1=O,3.8,16.4,9.0,-12.9,0.7,33.6*
Cc1nc(SCc2nc3cc(Cl)c(F)cc3[nH]2)c2oc3ccccc3c2n1,.,52.7*,.,33.2,.,0.6
NCC(O)c1ccc(O)c(O)c1 (centres undefined),8.7,.,66.4*,.,.,.
O=C(CCOc1ccccc1)Nc1cccc(S(=O)(=O)Nc2ccccc2Cl)c1,5.2,54.8,2.6,57.0*,-7.5,36.8*
Cc1nc2ccc([N+](=O)[O-])cc2c(=O)n1Cc1cccc(F)c1,.,1.5,.,-2.9,18.2,-15.1
CCOC(=O)c1ccccc1NC(=O)CSc1nc2ccccc2o1,4.5,6.3,61.2*,-14.8,0.1,-21.1
CCOc1ccccc1CN1CCC(n2nccc2NC(=O)CCc2ccccc2)CC1,.,12.2,.,-32.1,6.7,-23.4
Cc1ccc([C@@H]2CC=C(C(=O)O)[C@H](c3ccc(F)cc3)N2S(=O)(=O)c2ccccc2C)cc1,.,57.5*,.,-0.2,.,-8.3
CC(C)c1ccc(C(C)NCCS(=O)(=O)c2ccc(Cl)cc2)cc1 (centres undefined),.,12.6,.,-32.4,5.8,-18.8
CCN(CC)S(=O)(=O)c1ccc(Oc2ccccc2OC)cc1,3.9,11.9,-12.4,-14.7,-6.8,20.2
Cc1cc(C(=O)COC(=O)c2ccc([N+](=O)[O-])o2)c(C)n1CC1CCCO1 (centres undefined),6.0,67.0*,-75.8,-12.3,4.5,-0.1
COc1ccnc(-n2cccc2/C=N/O)c1C#N,6.0,6.1,-1.6,-8.3,-14.8,2.7
COc1ccc(C2=Nn3c([n+](C)c4ccccc43)SC2)cc1,4.7,41.8*,-46.5,-33.0,-5.8,-17.8
c1ccc(Nc2nc(-c3ccncc3)nc3ccccc23)cc1,3.3,7.3,-5.9,-21.1,-3.6,-14.4
COc1ccc(CC2(CO)CCN(Cc3ccc(NC(C)=O)cc3)CC2)cc1,0.9,13.5,-9.4,-21.5,-20.0,-7.0
CCC(=O)N1CCc2cc(Br)cc(S(=O)(=O)N3CCCCCC3)c21,5.0,20.7,11.8,-19.1,-4.6,3.0
Cc1ccc([N+](=O)[O-])c(OCCN2CCC(Cc3ccccc3)CC2)c1,15.7,10.0,-38.9,-27.0,5.6,-14.6
O=C1c2ccccc2N[C@H](c2cc(Cl)cc(Cl)c2O)N1CCc1ccccn1,55.0*,.,8.2,.,.,.
O=C(Cn1nc(C(=O)O)c2ccccc2c1=O)Nc1cc(Cl)cc(Cl)c1,.,41.0*,.,18.8,-1.1,-7.0
CCOc1ccc(CNC(=O)Nc2ccccc2)cc1,.,-4.9,.,-12.9,-10.8,-22.9
CS(=O)(=O)N(CC(=O)N1CCCC1)c1ccc(Cl)c(Cl)c1,3.6,9.8,27.1,-9.0,8.6,-6.5
CCN(Cc1ccccc1)C(c1cccs1)c1nnnn1C1CCCCC1 (centres undefined),10.2,5.3,30.6,9.9,-1.3,17.8
O=C(CCCl)N1c2ccccc2Sc2ccccc21,6.3,.,69.6*,.,.,.
O=C(NCc1ccccc1Cl)c1ccccc1CCc1ccccc1,4.4,50.4*,58.5,23.3,-7.0,65.6*
SMILES,EP2 antag,OX1R antag-1,EP2 modulator,OX1R antag-2,GPR7 antagonist,CHO parental Ca
Nc1ccc(Br)c2cccnc12,1.3,17.2,-16.6,-10.9,-9.4,-1.6
Nc1nonc1-c1nc2ccccc2n1CC(=O)Nc1ccccc1,12.6,7.2,0.1,-5.7,5.1,6.5
c1ccc(N(c2ccccc2)c2nc(-n3ccnc3)nc(-n3ccnc3)n2)cc1,66.8*,42.2,-45.9,82.2*,13.0,41.6*
Cc1[nH]c2ccccc2c1/C=N/NC(=O)c1cc(C(C)C)[nH]n1,4.9,44.5*,-80.8,0.6,-11.2,-7.7
COCCOC(=O)c1[nH]c2c(c1C)C(=O)CC(c1cc(OC)c(OC)c(OC)c1)C2 (centres undefined),.,-3.0,.,-23.5,-5.1,1.5
O=C(CNCc1ccc(F)cc1)N1CCC2(CC1)OCCO2,19.1,.,-14.3,.,.,.
CC(C)OCCCN1C(=O)c2[nH]nc(-c3ccccc3O)c2C1c1cccc(Cl)c1 (centres undefined),12.7,15.4,29.4,-36.5,-10.2,-31.4
Cn1c(N)c(C(=O)COC(=O)Cc2ccc(Br)cc2)c(=O)n(C)c1=O,.,5.9,.,-6.1,.,-2.3
O=Cc1c(Sc2ccccc2)nc2ccccn2c1=O,9.8,54.6,5.1,-8.9,-4.0,17.8
O=C(NNC(=O)c1cccnc1)Nc1cccc2ccccc12,11.0,14.2,-18.2,-15.4,-2.3,-4.8
CCN(CC)c1ccc(/C=C/C(=O)C2C(=O)C=C(C)OC2=O)cc1 (centres undefined),16.8,14.2,1.6,97.7*,3.3,75.1*
O=C(Cn1nc(C(=O)O)c2ccccc2c1=O)Nc1cccc(S(=O)(=O)N2CCCCC2)c1,.,27.8,.,60.0*,.,24.8
Cc1nn(-c2ncc(C(F)(F)F)cc2Cl)c(=O)n1-c1cccc(Cl)c1,.,7.8,5.7,-8.6,-1.8,-5.2
CCCC(c1nnnn1C(C)(C)C)N(Cc1ccco1)Cc1cc2cc(C)ccc2[nH]c1=O (centres undefined),7.2,.,66.1*,.,.,.
CCCCc1[nH]c(=O)c(C#N)c2c1CSC(C)(C)C2,5.9,18.1,4.3,-3.4,-16.2,56.2*
COc1ccccc1-c1ccc(Nc2cccc(C(C)=O)c2)nn1,8.0,10.1,-13.1,-7.7,-9.7,-26.8
O=C(CSc1cn(CCNC(=O)c2cccs2)c2ccccc12)NC1CCCCC1,10.0,41.1*,-14.3,-14.5,3.7,-5.0
O=C(/C=C/c1ccc(Br)cc1)c1ccc(NC(=O)c2ccco2)cc1,12.1,38.0,-11.6,-8.7,7.9,-20.8
COC(=O)c1c(C)[nH]c(C)c1-c1ccccc1,10.8,15.5,-13.4,-14.8,-5.1,-6.0
COc1cccc(NC2=C(NCCO)C(=O)c3ccccc3C2=O)c1,.,45.6*,.,-29.1,-2.0,-15.2

# Screening data from PubChem.
